From ChEMBL document CHEMBL3414543, “Novel series of benzoquinones with high potency against 5-lipoxygenase in human polymorphonuclear leukocytes” (Eur J Med Chem, 2015)

Columns and labels:
[1] = target: T1, Polyunsaturated fatty acid lipoxygenase ALOX12 (Homo sapiens) (UniProt P18054); experiment: Inhibition of 12-LOX in human blood PMNL assessed as remaining activity by measuring 12-HETE synthesis at 10 uM
T1 sequence (whole entry): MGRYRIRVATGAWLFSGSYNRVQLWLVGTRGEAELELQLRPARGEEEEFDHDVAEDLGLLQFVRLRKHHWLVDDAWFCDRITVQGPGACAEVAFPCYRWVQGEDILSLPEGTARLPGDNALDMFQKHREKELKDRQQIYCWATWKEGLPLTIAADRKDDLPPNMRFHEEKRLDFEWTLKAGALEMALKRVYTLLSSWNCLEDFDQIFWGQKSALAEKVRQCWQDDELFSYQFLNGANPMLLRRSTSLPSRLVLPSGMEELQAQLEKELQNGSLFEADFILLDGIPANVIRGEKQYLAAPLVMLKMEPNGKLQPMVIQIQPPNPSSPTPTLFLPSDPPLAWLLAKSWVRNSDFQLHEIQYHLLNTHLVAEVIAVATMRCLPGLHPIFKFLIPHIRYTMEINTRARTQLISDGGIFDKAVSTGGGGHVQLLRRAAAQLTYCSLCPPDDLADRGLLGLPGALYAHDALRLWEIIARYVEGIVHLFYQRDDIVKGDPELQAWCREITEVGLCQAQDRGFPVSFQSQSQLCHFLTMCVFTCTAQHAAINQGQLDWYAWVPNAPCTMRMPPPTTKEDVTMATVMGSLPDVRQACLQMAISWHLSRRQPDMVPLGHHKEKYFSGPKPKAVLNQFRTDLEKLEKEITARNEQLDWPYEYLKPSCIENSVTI
Procedure, shortened: (§1)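 PMNL isolated from heparinized blood of fasted healthy donors by dextran sedimentation and Nycoprep centrifugation, with hypotonic lysis of erythrocytes. Cells at 5 × 10⁶ in 1 ml PBS pH 7.4 with 1 mg/ml glucose and 1 mM CaCl₂, preincubated 15 min at 37 °C with compound or 0.1% DMSO vehicle, then stimulated 10 min at 37 °C. 12-HETE or 15-HETE formation measured.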

[2] = target: T2, Polyunsaturated fatty acid 5-lipoxygenase (Homo sapiens, UniProt P09917); experiment: Inhibition of human recombinant 5-LOX expressed in Escherichia coli BL21 incubated for 10 mins in presence of arachidonic acid by RP-HPLC based cell-free assay
T2 sequence (P09917 whole entry): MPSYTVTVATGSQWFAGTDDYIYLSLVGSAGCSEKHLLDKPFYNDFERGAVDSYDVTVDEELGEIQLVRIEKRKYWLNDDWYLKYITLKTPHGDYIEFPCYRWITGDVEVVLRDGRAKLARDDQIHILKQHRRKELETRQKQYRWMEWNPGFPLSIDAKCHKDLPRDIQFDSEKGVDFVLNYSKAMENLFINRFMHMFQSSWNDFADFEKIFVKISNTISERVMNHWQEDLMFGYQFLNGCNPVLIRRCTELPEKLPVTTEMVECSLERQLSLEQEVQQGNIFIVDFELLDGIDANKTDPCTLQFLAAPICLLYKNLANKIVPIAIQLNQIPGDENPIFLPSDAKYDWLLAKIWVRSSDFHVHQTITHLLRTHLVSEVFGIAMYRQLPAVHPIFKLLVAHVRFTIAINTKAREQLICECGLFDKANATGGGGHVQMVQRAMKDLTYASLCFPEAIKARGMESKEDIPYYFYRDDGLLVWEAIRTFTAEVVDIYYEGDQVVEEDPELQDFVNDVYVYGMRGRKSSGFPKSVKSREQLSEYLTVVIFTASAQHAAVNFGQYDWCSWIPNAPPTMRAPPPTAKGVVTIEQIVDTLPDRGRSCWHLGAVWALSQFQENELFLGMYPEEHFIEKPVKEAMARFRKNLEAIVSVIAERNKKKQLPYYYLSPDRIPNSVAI
Procedure, shortened: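 Recombinant human 5-LO, semi-purified from a 40,000 × g lysate supernatant on ATP-agarose, diluted in ice-cold PBS with 1 mM EDTA and 1 mM ATP. Preincubated 10 min at 4 °C with compound or 0.1% DMSO, warmed 30 s at 37 °C, then started with 2 mM CaCl₂ plus 20 µM AA. Reaction 10 min at 37 °C, stopped with cold methanol, products by RP-HPLC. IC₅₀ from 4–5 concentrations.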

[3] = target: T2, Polyunsaturated fatty acid 5-lipoxygenase; experiment: Inhibition of 5-LOX in A23187-stimulated human blood PMNL assessed as reduction in lipoxygenase products formation in presence of arachidonic acid pre-incubated for 15 mins followed by stimulation with A23187 for 10 mins by RP-HPLC based cell based assay
Procedure, shortened: (§2)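 Human PMNL (5 × 10⁶ in 1 ml PBS pH 7.4, 1 mg/ml glucose, 1 mM CaCl₂), preincubated 15 min at 37 °C with compound or 0.1% DMSO, then stimulated 10 min at 37 °C with A23187, with or without AA. 5-LO products measured. Values are mean ± S.E. of 3–4 independent experiments. IC₅₀ read graphically from 4–5 concentrations.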

[4] = target: T3, Polyunsaturated fatty acid lipoxygenase ALOX15 (Homo sapiens) (UniProt P16050); experiment: Inhibition of 15-LOX-1 in human blood PMNL assessed as remaining activity by measuring 15-HETE synthesis at 10 uM; procedure, shortened: as §1
T3 sequence (whole entry): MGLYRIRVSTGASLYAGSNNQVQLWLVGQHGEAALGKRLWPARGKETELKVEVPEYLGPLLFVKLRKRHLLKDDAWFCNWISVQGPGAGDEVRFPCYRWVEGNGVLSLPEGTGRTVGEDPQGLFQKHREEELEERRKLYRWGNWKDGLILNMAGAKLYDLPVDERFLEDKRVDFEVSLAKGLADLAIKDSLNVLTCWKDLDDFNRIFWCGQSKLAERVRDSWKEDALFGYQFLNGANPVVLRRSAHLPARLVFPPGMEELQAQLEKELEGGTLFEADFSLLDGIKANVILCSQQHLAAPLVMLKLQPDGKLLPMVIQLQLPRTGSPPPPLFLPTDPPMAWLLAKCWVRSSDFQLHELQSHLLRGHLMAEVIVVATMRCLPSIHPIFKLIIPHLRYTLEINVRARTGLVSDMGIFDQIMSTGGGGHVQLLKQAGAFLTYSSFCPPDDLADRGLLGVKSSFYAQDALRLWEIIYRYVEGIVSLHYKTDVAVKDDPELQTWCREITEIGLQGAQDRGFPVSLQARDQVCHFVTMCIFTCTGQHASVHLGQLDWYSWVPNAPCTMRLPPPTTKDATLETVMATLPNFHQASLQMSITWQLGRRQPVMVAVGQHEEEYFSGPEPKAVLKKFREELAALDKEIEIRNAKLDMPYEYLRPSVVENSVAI

[5] = target: T2, Polyunsaturated fatty acid 5-lipoxygenase; experiment: Inhibition of 5-LOX in A23187-stimulated human blood PMNL assessed as reduction in lipoxygenase products formation pre-incubated for 15 mins followed by stimulation with A23187 for 10 mins by RP-HPLC based cell based assay; procedure, shortened: as §2
[6] = target: T4, Polyunsaturated fatty acid 5-lipoxygenase (Homo sapiens) (UniProt P09917); experiment: Inhibition of 5-LOX in A23187-stimulated human blood PMNL assessed as remaining activity by measuring lipoxygenase products formation at 10 uM in presence of arachidonic acid pre-incubated for 15 mins followed by stimulation with A23187 for 10 mins by RP-HPLC based cell based assay; procedure, shortened: as §2
T4 sequence (whole entry): T2 sequence (P09917 whole entry)

| Activity [1] | IC50 [2] | IC50 [3] | Activity [4] | IC50 [5] | Activity [6] | Structure (SMILES) |
| --- | --- | --- | --- | --- | --- | --- |
| 103% | 3300 nM | 7900 nM | 103% | 3400 nM |  | CCCCC1=C(OC)C(=O)C=C(OC)C1=O |
| 89.6% | 1200 nM | 570 nM | 123% | 320 nM |  | CCCCCCCCC1=C(OC)C(=O)C=C(OC)C1=O |
| 87.7% | 230 nM | > 10000 nM | 103% | 4300 nM | 61.7% | CCCCCCCCCCCCCCCC1=C(O)C(=O)C=C(O)C1=O |
| 87.3% | 40 nM | 90 nM | 139% | 120 nM |  | CCCCCCCCCCCCCCC1=C(OC)C(OC)=CC(=O)C1=O |
| 18.6% | 2600 nM | 990 nM | 91.7% | 330 nM |  | CCCCCCC1=C(OC)C(OC)=CC(=O)C1=O |
| 72.8% | 600 nM | 390 nM | 125% | 380 nM |  | COC1=CC(=O)C(=O)C(C/C=C(\C)CCC=C(C)C)=C1OC |
| 122% | 4300 nM | 2700 nM | 123% | 590 nM |  | CCCCCCCCCCC1=C(O)C(=O)C=C(OC)C1=O |
| 90.6% | 170 nM | 3900 nM | 65.1% | 4600 nM |  | CCCCCCCCCCCCC1=C(O)C(=O)C=C(O)C1=O |
| 101% | 170 nM | 5100 nM | 139% | 3100 nM |  | CCCCCCCCCCCCCCC1=C(O)C(=O)C=C(O)C1=O |
| 84.5% | 210 nM | 1400 nM | 116% | 290 nM |  | CCCCCCCCCCCCCCC1=C(OC)C(=O)C=C(OC)C1=O |
| 211% | 300 nM | 100 nM | 174% | 150 nM |  | COC1=CC(=O)C(=O)C(C/C=C(\C)CC/C=C(\C)CCC=C(C)C)=C1OC |
| 148% | 740 nM | 1100 nM | 116% | 560 nM |  | CCCCCCCCCCCCC1=C(O)C(=O)C=C(OC)C1=O |
| 87.3% | 270 nM | 860 nM | 115% | 390 nM |  | CCCCCCCCCCCCCCCC1=C(OC)C(=O)C=C(OC)C1=O |
| 76% | 180 nM | 7100 nM | 90% | 2000 nM |  | CCCCCCCCCCC1=C(O)C(=O)C=C(O)C1=O |
| 139% | 1700 nM | 1200 nM | 136% | 310 nM |  | COC1=CC(=O)C(OC)=C(C/C=C(\C)CC/C=C(\C)CCC=C(C)C)C1=O |
| 102% | 2600 nM | 1400 nM | 101% | 320 nM |  | CCCCCCC1=C(OC)C(=O)C=C(OC)C1=O |
| 59.3% | 330 nM | 820 nM | 102% | 380 nM |  | CCCCCCCCC1=C(OC)C(OC)=CC(=O)C1=O |
| 114% | 420 nM | 490 nM | 116% | 270 nM |  | CCCCCCCCCCCCCCC1=C(O)C(=O)C=C(OC)C1=O |
| 144% | 1800 nM | 1700 nM |  | 600 nM |  | CCCCCCCCCCC1=C(OC)C(=O)C=C(OC)C1=O |
| 58.8% | 260 nM | 310 nM | 84.1% | 230 nM |  | CCCCCCCCCCCCCC1=C(OC)C(=O)C=C(OC)C1=O |
| 138% | 3800 nM | 1300 nM | 131% | 680 nM |  | CCCCCCCCCCCC1=C(O)C(=O)C=C(OC)C1=O [5-O-METHYLEMBELIN] |
| 84.3% | 220 nM | 4700 nM | 124% | 2500 nM |  | CCCCCCCCCCCCCC1=C(O)C(=O)C=C(O)C1=O [Rapanone] |
| 161% | 930 nM | 590 nM | 93.4% | 200 nM |  | CCCCCCCCCCCC1=C(OC)C(=O)C=C(OC)C1=O |
| 0.91% |  |  | 5.2% |  |  | N#C/C(=C\c1ccc(O)c(O)c1)C(=O)OC/C=C/c1ccccc1 |
| 90.3% | 3300 nM | 1600 nM | 127% | 450 nM |  | COC1=CC(=O)C(OC)=C(C/C=C(\C)CCC=C(C)C)C1=O |
| 138% | 610 nM | 490 nM | 127% | 630 nM |  | CCCCCCCCCCCCC1=C(OC)C(=O)C=C(OC)C1=O |
| 108% | 5600 nM | 2400 nM | 122% | 1900 nM |  | COC1=CC(=O)C(O)=C(C/C=C(\C)CC/C=C(\C)CCC=C(C)C)C1=O |

| Structure (SMILES) | Activity [1] | IC50 [2] | IC50 [3] | Activity [4] | IC50 [5] | Activity [6] |
| --- | --- | --- | --- | --- | --- | --- |
| CCCCCCCCCCCCCCCC1=C(O)C(=O)C=C(OC)C1=O | 92.8% | 270 nM | 860 nM | 103% | 390 nM |  |
| CCCCCCCCCCCCCC1=C(O)C(=O)C=C(OC)C1=O [Sorgoleone-364] | 73.2% | 920 nM | 2300 nM | 88.1% | 770 nM |  |
